Compound activity deposited in PubChem by Johns Hopkins Ion Channel Center.
This is a sample that favours compounds with a hit; in the whole collection about 3.5% have one here.
MrgX1 antag: human MrgX1 receptor antagonism, primary screen | Q96LB2 | B-score at 10 µM | MRGX1-HEK293 calcium flux, Fluo-4, BAM8-22 antagonism; stronger effect = lower value | 310,000 tested, 1.3% active;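 active means calcium-response B-score plate-corrected more than 3 library SD below zero, starting fluorescence within 5 deviations, no agonist response on first addition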;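 further: peak minus trough fluorescence over baseline after final BAM8-22 challenge near maximal dose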
Target sequence (Q96LB2 whole entry, looked up): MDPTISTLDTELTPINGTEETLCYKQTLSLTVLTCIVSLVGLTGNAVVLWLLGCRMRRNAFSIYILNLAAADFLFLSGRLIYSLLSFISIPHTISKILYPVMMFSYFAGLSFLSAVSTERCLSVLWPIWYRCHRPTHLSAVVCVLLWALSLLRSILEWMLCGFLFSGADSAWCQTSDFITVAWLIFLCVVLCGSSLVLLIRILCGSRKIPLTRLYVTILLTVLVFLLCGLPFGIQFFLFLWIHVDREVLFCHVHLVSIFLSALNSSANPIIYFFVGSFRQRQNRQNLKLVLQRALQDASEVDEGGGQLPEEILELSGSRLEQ
RGS4 act: potentiators or activators of RGS4; HEK293 M3R/inducible RGS4, carbachol calcium flux Fluo4; stronger effect = lower value; B-score at 10 µM; 310,000 tested, 0.92% active; AID 463111;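 active means B-score of the integrated calcium signal more than 4 SD below the library mean, with starting fluorescence not abnormally high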;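 further: negative B-score means reduced calcium response which marks RGS4 activation or potentiation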
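System: HEK293 FlpIn-TREx cells, stable M3R, doxycycline-inducible RGS4. Timing: overnight RGS4 induction, 30 min dye load 37 °C, 20 min compound RT. Also added: carbachol, ECmax concentration. Measured by: Fluo4 fluorescence kinetic imaging of calcium. Evaluation: integrated calcium ratio converted to B score.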
MrgX1 agonist: human MrgX1 receptor agonism, primary screen; MrgX1-HEK293 cells, Fluo-4 calcium fluorescence, agonist mode; stronger effect = higher value; B-score at 10 µM; 310,000 tested, 0.44% active; AID 588627;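 active means calcium response B-score plate-corrected fluorescence ratio at least 3 library SD, with starting fluorescence B-score inside 5 SD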
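System – MrgX1-expressing HEK293 cells · Incubation – cells plated overnight, dye loaded 0.5 h 37 °C, 0.5 h room temperature · Technique – kinetic Fluo-4 NW fluorescence of intracellular calcium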
MrgX1 allo act: human MrgX1 positive allosteric modulation, primary screen | B-score at 10 µM | MrgX1-HEK293, Fluo-4 calcium flux, FDSS; stronger effect = higher value | 310,000 tested, 0.63% active | Q96LB2;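 active means plate-corrected calcium response at least 3 library SD above typical, normal starting fluorescence, not activating the receptor alone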;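 further: compound read alongside a low EC10 to EC30 dose of BAM8-22 agonist; peak minus trough fluorescence over baseline measured at the second addition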
RGS4 block: human RGS4 inhibition; P49798; HEK293 M3R/RGS4 inducible, Fluo-4 calcium flux; stronger effect = higher value; triggered by carbachol at its EC20; B-score at 10 µM; 310,000 tested, 0.45% active; AID 463165;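 active means B-score, a plate-corrected calcium signal, over three deviations above library mean, with baseline fluorescence within five deviations of library mean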;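 further: RGS4 expression induced by doxycycline in cells with stable M3 receptor; B-score is computed from the integrated fluorescence ratio over baseline after carbachol; higher B-score means a larger calcium signal and so more RGS4 inhibition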
Target sequence (P49798 whole entry, looked up): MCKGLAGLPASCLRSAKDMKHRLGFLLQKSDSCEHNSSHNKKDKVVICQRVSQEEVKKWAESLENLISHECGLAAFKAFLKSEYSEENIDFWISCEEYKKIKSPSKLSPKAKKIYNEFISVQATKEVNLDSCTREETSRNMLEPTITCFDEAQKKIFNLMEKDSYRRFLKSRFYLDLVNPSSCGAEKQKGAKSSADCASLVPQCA
MrgX1 ag confirm: human MrgX1 agonism, re-confirmation screen. shares compounds with MrgX1 agonist. MrgX1-HEK293, Fluo-4 calcium fluorescence, FDSS. activation, % at 10 µM. 600 tested, 78% active. AID 602412;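 active means calcium signal rise, corrected for plate position, at least 3 library SD high, with starting brightness within 5 such deviations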; further: reference of the scale not given here
MrgX1 allo conf: confirmation of human MrgX1 receptor positive allosteric modulators; shares compounds with MrgX1 allo act; activation (ratio percentage), % at 10 µM; 1,200 tested, 13% active; MrgX1-HEK293, Fluo-4 calcium fluorescence, FDSS; AID 602413;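 active means ratio at least 3 SD above the weak peptide control, stable starting fluorescence, no direct agonism earlier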;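 further: compound followed by low BAM8-22 agonist challenge near EC20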
MrgX1 ant reconf: confirmation of human MrgX1 receptor antagonists; MrgX1-HEK293, BAM8-22 calcium flux, Fluo-4; stronger effect = lower value; remaining BAM8-22 calcium response % of control (stronger effect = lower value), % at 10 µM; shares compounds with MrgX1 antag; 2,300 tested, 19% active;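 active means remaining agonist calcium response no higher than 100% minus 3 SD of agonist-only control wells, with starting fluorescence near control levels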;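 further: agonist BAM8-22 given at a near maximal EC90 to ECmax level; peak minus minimum fluorescence divided by baseline after agonist addition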
HEK293 Ca flux: counter-screen for MrgX1 antagonists: effect in parental HEK293 cells; shares compounds with MrgX1 antag; Fluo-4 calcium fluorescence, FDSS; fluorescence ratio F(max-min)/F0 at 10 µM; 4,000 tested, 2% active;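 active means duplicate-averaged calcium fluorescence ratio at least three times the standard deviation of buffer wells, a nonspecific response in parental cells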
HEK293 Ca counter: MrgX1 allosteric activator counter-screen hit in parental HEK293 cells | parental HEK293 calcium flux, Fluo-4 fluorescence ratio; stronger effect = higher value | 4,000 tested, 0.4% active | AID 624114 | shares compounds with MrgX1 antag | fluorescence ratio F(max-min)/F0 at 10 µM;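 active means calcium fluorescence ratio, averaged over duplicates, at least 3 SD of the buffer-well ratio, meaning a nonspecific response in receptor-free cells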;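 further: untransfected parental HEK293 lacking MrgX1 used as counterscreen for MrgX1 allosteric activators; fluorescence change taken during the second addition on a kinetic imager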
HEK293 Ca cntr2: activity in parental HEK293 cells lacking MrgX1 receptor; shares compounds with MrgX1 antag; Fluo-4 calcium fluorescence (FDSS); stronger effect = higher value; fluorescence ratio F(max-min)/F0 at 10 µM; 4,000 tested, 8.7% active;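 active means calcium fluorescence ratio at least three times the spread of buffer wells, meaning a non-specific response in parental cells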
An asterisk follows results filed as active.

How did CN(C)C1(CNC(=O)Nc2ccc(Cl)c(Cl)c2)CCCCC1 do in these assays?
MrgX1 antag: inactive; RGS4 act: inactive; MrgX1 agonist: 30*; MrgX1 allo act: inactive; RGS4 block: inactive; MrgX1 ag confirm: inactive; HEK293 Ca flux: inactive; HEK293 Ca counter: inactive; HEK293 Ca cntr2: inactive

What do the screens show for `COc1ccc(Cn2c(O)c(C=NCCN3CCOCC3)c(=O)[nH]c2=O)cc1`?
MrgX1 antag: inactive; RGS4 act: inactive; MrgX1 agonist: inactive; MrgX1 allo act: inactive; RGS4 block: inactive

How did CN1CCN(Cc2cc3c(cc2[N+](=O)[O-])OCO3)CC1 do in these assays?
MrgX1 antag: inactive; RGS4 act: inactive; MrgX1 agonist: inactive; MrgX1 allo act: inactive; RGS4 block: inactive

How did O=C1NC(=O)N(CC2CCCO2)C(=O)/C1=C/c1cccs1 (stereo not given) do in these assays?
MrgX1 antag: inactive; RGS4 act: inactive; MrgX1 agonist: inactive; MrgX1 allo act: inactive; RGS4 block: inactive

How did O=C(CCCN1CCC2(CC1)C(=O)NCN2c1ccccc1)c1ccc(F)cc1 do in these assays?
MrgX1 antag: inactive; RGS4 act: inactive; MrgX1 agonist: 76*; MrgX1 allo act: inactive; RGS4 block: inactive; MrgX1 ag confirm: 542%*; HEK293 Ca flux: inactive; HEK293 Ca counter: inactive; HEK293 Ca cntr2: 99*

How did NC1=Nc2ccccc2Oc2ccccc21 do in these assays?
MrgX1 antag: inactive; RGS4 act: inactive; MrgX1 agonist: 55*; MrgX1 allo act: inactive; RGS4 block: inactive; MrgX1 ag confirm: 226%*; HEK293 Ca flux: inactive; HEK293 Ca counter: inactive; HEK293 Ca cntr2: inactive

What do the screens show for `CCCCCn1c(=O)c(C(=O)NCc2ccc(Cl)cc2)c(O)c2ccccc21`?
MrgX1 antag: inactive; RGS4 act: inactive; MrgX1 agonist: inactive; MrgX1 allo act: 8.8*; RGS4 block: inactive; MrgX1 allo conf: inactive; HEK293 Ca flux: inactive; HEK293 Ca counter: 49*; HEK293 Ca cntr2: inactive

How did C=CCN1C(=O)C2(C(C(=O)OCC)=C(N)Oc3ccccc32)c2c1c1ccccc1oc2=O (stereo not given) do in these assays?
MrgX1 antag: inactive; RGS4 act: inactive; MrgX1 agonist: inactive; MrgX1 allo act: 24*; RGS4 block: inactive; MrgX1 allo conf: 33%*; HEK293 Ca flux: inactive; HEK293 Ca counter: inactive; HEK293 Ca cntr2: inactive

How did CNc1ccc2oc(C[C@H]3O[C@@]4(CC[C@H]3C)O[C@H]([C@H](C)C(=O)c3ccc[nH]3)[C@H](C)C[C@H]4C)nc2c1C(=O)O do in these assays?
MrgX1 antag: inactive; RGS4 act: inactive; MrgX1 agonist: 160*; MrgX1 allo act: inactive; RGS4 block: inactive; MrgX1 ag confirm: 823%*; HEK293 Ca flux: inactive; HEK293 Ca counter: inactive; HEK293 Ca cntr2: 158*

How did O=C1NC(=S)N(c2ccccc2)C(=O)/C1=C/c1ccco1 do in these assays?
MrgX1 antag: inactive; RGS4 act: inactive; MrgX1 agonist: inactive; MrgX1 allo act: inactive; RGS4 block: inactive

What do the screens show for `CC(C)NP(=O)(NC(C)C)OP(=O)(NC(C)C)NC(C)C`?
MrgX1 antag: inactive; MrgX1 agonist: inactive; MrgX1 allo act: inactive

Results for C#CCOC(=O)C1=CCCN(C)C1 ?
MrgX1 antag: inactive; MrgX1 agonist: 90*; MrgX1 allo act: inactive; MrgX1 ag confirm: 281%*; HEK293 Ca flux: inactive; HEK293 Ca counter: inactive; HEK293 Ca cntr2: 54*

How did CCCCn1c(C)c(C(=O)O)c2cc(OC)c3ccccc3c21 do in these assays?
MrgX1 antag: inactive; RGS4 act: inactive; MrgX1 agonist: inactive; MrgX1 allo act: inactive; RGS4 block: inactive

Results for O=C1OC(c2ccc(Br)cc2)=N/C1=C\N1CC2CC(C1)c1cccc(=O)n1C2 (stereo not given) ?
MrgX1 antag: inactive; RGS4 act: inactive; MrgX1 agonist: inactive; MrgX1 allo act: inactive; RGS4 block: inactive

How did c1ccc(CN2CCNCC2)nc1 do in these assays?
MrgX1 antag: inactive; RGS4 act: inactive; MrgX1 agonist: inactive; MrgX1 allo act: inactive; RGS4 block: inactive

What do the screens show for `C[C@H]1CCC[C@@H](O)CCC/C=C/c2cc(O)cc(O)c2C(=O)O1`?
MrgX1 antag: inactive; RGS4 act: inactive; MrgX1 agonist: 31*; MrgX1 allo act: inactive; RGS4 block: inactive; MrgX1 ag confirm: 176%*; HEK293 Ca flux: inactive; HEK293 Ca counter: inactive; HEK293 Ca cntr2: inactive

What do the screens show for `O=c1ccc2cc(O[C@@H]3O[C@@H](CO)[C@H](O)[C@@H](O)[C@@H]3O)c(O)cc2o1`?
MrgX1 antag: inactive; RGS4 act: inactive; MrgX1 agonist: inactive; MrgX1 allo act: inactive; RGS4 block: inactive

Results for COc1cccc(C2(C#N)CCN(C)CC2)c1 ?
MrgX1 antag: inactive; RGS4 act: inactive; MrgX1 agonist: inactive; MrgX1 allo act: 6.5*; RGS4 block: inactive; MrgX1 allo conf: inactive; HEK293 Ca flux: inactive; HEK293 Ca counter: inactive; HEK293 Ca cntr2: inactive

Results for c1ccc(-c2[nH]c[n+](CC3CO3)c2-c2ccccc2)cc1 (stereo not given) ?
MrgX1 antag: inactive; MrgX1 agonist: inactive; MrgX1 allo act: inactive

Results for CCC(C)N1C(=O)NC(=O)C2(Cc3c(ccc4ccccc34)N(C)C2)C1=O (stereo not given) ?
MrgX1 antag: inactive; RGS4 act: inactive; MrgX1 agonist: 34*; MrgX1 allo act: inactive; RGS4 block: inactive; MrgX1 ag confirm: inactive; HEK293 Ca flux: inactive; HEK293 Ca counter: inactive; HEK293 Ca cntr2: inactive
